{
  "source": "ChEMBL document CHEMBL1140904",
  "about": "“Synthesis and analysis of novel glycerolipids for the treatment of metabolic syndrome” (J Med Chem, 2009)",
  "key": {"Rattus norvegicus [1]": {"system": "Rattus norvegicus", "test": "Effect on fatty acid composition in Wistar rat assessed as change in plasma saturated fatty acid level at dose equivalent to 250 umol of tetradecylthioacetic acid, po after 6 days", "format": "functional"}, "Rattus norvegicus [2]": {"system": "Rattus norvegicus", "test": "Effect on fatty acid composition in Wistar rat assessed as change in liver MUFA level at dose equivalent to 85 umol of tetradecylthioacetic acid, po after 6 days", "format": "functional", "in_short": "(§1)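 Male Wistar rats were gavaged once daily for 6 days with compound in 0.5% CMC at 85 or 250 µmol TTA-equivalent per animal. Controls received palmitic acid. Liver was homogenized in 0.25 M sucrose/10 mM HEPES pH 7.4/1 mM EDTA at 0-4 °C. Lipids were extracted with chloroform:methanol 2:1 and spiked with 21:0 internal standard. Fatty acids were BF3-methanol transesterified and quantified as wt%. Values are mean ± SD, n=5.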"}, "Rattus norvegicus [3]": {"system": "Rattus norvegicus", "test": "Effect on fatty acid composition in Wistar rat assessed as change in plasma LCn-6/18:2 level at dose equivalent to 250 umol of tetradecylthioacetic acid, po after 6 days", "format": "functional"}, "Rattus norvegicus [4]": {"system": "Rattus norvegicus", "test": "Effect on fatty acid composition in Wistar rat assessed as change in plasma saturated fatty acid level at dose equivalent to 85 umol of tetradecylthioacetic acid, po after 6 days", "format": "functional"}, "Rattus norvegicus [5]": {"system": "Rattus norvegicus", "test": "Plasma concentration in Wistar rat assessed as tetradecylthioacetic acid at dose equivalent to 250 umol of tetradecylthioacetic acid, po after 6 days", "format": "ADME, organism-based", "conditions": "in vivo, 144 h"}, "Rattus norvegicus [6]": {"system": "Rattus norvegicus", "test": "Effect on fatty acid composition in Wistar rat assessed as change in plasma MUFA level at dose equivalent to 250 umol of tetradecylthioacetic acid, po after 6 days", "format": "functional"}, "Rattus norvegicus [7]": {"system": "Rattus norvegicus", "test": "Effect on fatty acid composition in Wistar rat assessed as change in plasma 18;2, n-6 level at dose equivalent to 85 umol of tetradecylthioacetic acid, po after 6 days", "format": "functional"}, "Rattus norvegicus [8]": {"system": "Rattus norvegicus", "test": "Effect on fatty acid composition in Wistar rat assessed as change in liver saturated fatty acid level at dose equivalent to 85 umol of tetradecylthioacetic acid, po after 6 days", "format": "functional", "in_short": "as §1"}, "Rattus norvegicus [9]": {"system": "Rattus norvegicus", "test": "Effect on fatty acid composition in Wistar rat assessed as change in liver saturated fatty acid level at dose equivalent to 250 umol of tetradecylthioacetic acid, po after 6 days", "format": "functional", "in_short": "as §1"}, "Rattus norvegicus [10]": {"system": "Rattus norvegicus", "test": "Effect on fatty acid composition in Wistar rat assessed as change in liver MUFA level at dose equivalent to 250 umol of tetradecylthioacetic acid, po after 6 days", "format": "functional", "in_short": "as §1"}, "Rattus norvegicus [11]": {"system": "Rattus norvegicus", "test": "Decrease in plasma cholesterol level in po dosed Wistar rat after 6 days", "format": "functional, organism-based", "in_short": "(§2)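 Male Wistar rats (170-210 g), housed in pairs with chow and water, were gavaged once daily for 6 days with test lipid in 0.5% (w/v) carboxymethylcellulose at 85 or 250 µmol TTA-equivalent per animal. Controls received palmitic acid in CMC. Plasma triacylglycerol and cholesterol were measured with an enzymatic kit, and liver levels were also determined. Values are mean ± SD, n=5 rats.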"}, "Rattus norvegicus [12]": {"system": "Rattus norvegicus", "test": "Effect on fatty acid composition in Wistar rat assessed as change in liver LCPUFA, n-6 level at dose equivalent to 85 umol of tetradecylthioacetic acid, po after 6 days", "format": "functional", "in_short": "as §1"}, "Rattus norvegicus [13]": {"system": "Rattus norvegicus", "test": "Effect on fatty acid composition in Wistar rat assessed as change in liver LCn-6/18:2 level at dose equivalent to 250 umol of tetradecylthioacetic acid, po after 6 days", "format": "functional", "in_short": "as §1"}, "Rattus norvegicus [14]": {"system": "Rattus norvegicus", "test": "Effect on fatty acid composition in Wistar rat assessed as change in liver PUFA level at dose equivalent to 85 umol of tetradecylthioacetic acid, po after 6 days", "format": "functional", "in_short": "as §1"}, "Rattus norvegicus [15]": {"system": "Rattus norvegicus", "test": "Effect on fatty acid composition in Wistar rat assessed as change in liver LCn-6/18:2 level at dose equivalent to 85 umol of tetradecylthioacetic acid, po after 6 days", "format": "functional", "in_short": "as §1"}, "Rattus norvegicus [16]": {"system": "Rattus norvegicus", "test": "Effect on fatty acid composition in Wistar rat assessed as change in plasma LCPUFA, n-6 level at dose equivalent to 85 umol of tetradecylthioacetic acid, po after 6 days", "format": "functional"}, "Rattus norvegicus [17]": {"system": "Rattus norvegicus", "test": "Effect on fatty acid composition in Wistar rat assessed as change in liver LCPUFA, n-6 level at dose equivalent to 250 umol of tetradecylthioacetic acid, po after 6 days", "format": "functional", "in_short": "as §1"}, "Rattus norvegicus [18]": {"system": "Rattus norvegicus", "test": "Effect on fatty acid composition in Wistar rat assessed as change in liver 18;2, n-6 level at dose equivalent to 250 umol of tetradecylthioacetic acid, po after 6 days", "format": "functional", "in_short": "as §1"}, "Rattus norvegicus [19]": {"system": "Rattus norvegicus", "test": "Effect on fatty acid composition in Wistar rat assessed as change in plasma MUFA level at dose equivalent to 85 umol of tetradecylthioacetic acid, po after 6 days", "format": "functional"}, "Rattus norvegicus [20]": {"system": "Rattus norvegicus", "test": "Increase in [1-14C]palmitoyl-CoA oxidation in po dosed Wistar rat liver homogenate after 6 days", "format": "functional, organism-based", "in_short": "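Rats were dosed by gastric intubation for 6 days with 85 or 250 µmol TTA-equivalent in 0.5% CMC, with palmitic acid controls. Liver was homogenized in 0.25 M sucrose, 10 mM HEPES pH 7.4, 1 mM EDTA at 0-4 °C. Palmitoyl-CoA oxidation was read as acid-soluble products from [1-14C]-palmitoyl-CoA in the postnuclear fraction. Mean ± SD, n=5.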"}, "Rattus norvegicus [21]": {"system": "Rattus norvegicus", "test": "Plasma concentration in Wistar rat assessed as tetradecylthioacetic acid at dose equivalent to 85 umol of tetradecylthioacetic acid, po after 6 days", "format": "ADME, organism-based", "conditions": "in vivo, 144 h"}, "Rattus norvegicus [22]": {"system": "Rattus norvegicus", "test": "Effect on fatty acid composition in Wistar rat assessed as change in plasma PUFA level at dose equivalent to 250 umol of tetradecylthioacetic acid, po after 6 days", "format": "functional"}, "Rattus norvegicus [23]": {"system": "Rattus norvegicus", "test": "Induction of PPAR-alpha-regulated HMG-CoA synthase activity in po dosed Wistar rat after 6 days", "format": "functional, organism-based", "in_short": "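Wistar rats were gavaged daily for 6 days at 85 or 250 µmol TTA-equivalent in 0.5% CMC, with palmitic acid controls. HMG-CoA synthase activity was assayed in the liver postnuclear fraction by the Clinkenbeard method. Mean ± SD, 5 rats/group.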"}, "Rattus norvegicus [24]": {"system": "Rattus norvegicus", "test": "Effect on fatty acid composition in Wistar rat assessed as change in plasma LCPUFA, n-6 level at dose equivalent to 250 umol of tetradecylthioacetic acid, po after 6 days", "format": "functional"}, "Rattus norvegicus [25]": {"system": "Rattus norvegicus", "test": "Decrease in plasma triacylglycerol level in po dosed Wistar rat after 6 days", "format": "functional, organism-based", "in_short": "as §2"}, "Rattus norvegicus [26]": {"system": "Rattus norvegicus", "test": "Effect on fatty acid composition in Wistar rat assessed as change in liver 18;2, n-6 level at dose equivalent to 85 umol of tetradecylthioacetic acid, po after 6 days", "format": "functional", "in_short": "as §1"}, "Rattus norvegicus [27]": {"system": "Rattus norvegicus", "test": "Effect on fatty acid composition in Wistar rat assessed as change in plasma LCn-6/18:2 level at dose equivalent to 85 umol of tetradecylthioacetic acid, po after 6 days", "format": "functional"}, "Rattus norvegicus [28]": {"system": "Rattus norvegicus", "test": "Induction of PPAR-alpha-regulated fatty acyl-CoA oxidase activity in po dosed Wistar rat after 6 days", "format": "functional, organism-based", "in_short": "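Rats were dosed by gastric intubation for 6 days at 85 or 250 µmol TTA-equivalent in 0.5% CMC, with palmitic acid controls. Fatty acyl-CoA oxidase was measured in the liver postnuclear fraction by a coupled assay, following H2O2 production as the rise in dichlorofluorescein absorbance with palmitoyl-CoA. Mean ± SD, n=5.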"}, "Rattus norvegicus [29]": {"system": "Rattus norvegicus", "test": "Effect on fatty acid composition in Wistar rat assessed as change in plasma 18;2, n-6 level at dose equivalent to 250 umol of tetradecylthioacetic acid, po after 6 days", "format": "functional"}, "Rattus norvegicus [30]": {"system": "Rattus norvegicus", "test": "Effect on fatty acid composition in Wistar rat assessed as change in plasma PUFA level at dose equivalent to 85 umol of tetradecylthioacetic acid, po after 6 days", "format": "functional"}, "Rattus norvegicus [31]": {"system": "Rattus norvegicus", "test": "Induction of PPAR-alpha-regulated CPT2 activity in po dosed Wistar rat after 6 days", "format": "functional, organism-based", "in_short": "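Wistar rats were dosed orally for 6 days (85 or 250 µmol TTA-equivalent in 0.5% CMC; palmitic acid controls). CPT-II activity was measured in the liver mitochondrial fraction, prepared from sucrose/HEPES pH 7.4/EDTA homogenate at 0-4 °C. Means ± SD from 5 rats per group.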"}, "Rattus norvegicus [32]": {"system": "Rattus norvegicus", "test": "Effect on fatty acid composition in Wistar rat assessed as change in liver PUFA level at dose equivalent to 250 umol of tetradecylthioacetic acid, po after 6 days", "format": "functional", "in_short": "as §1"}, "Liver": {"system": "Liver", "test": "Drug concentration in Wistar rat liver assessed as tetradecylthioacetic acid at dose equivalent to 85 umol of tetradecylthioacetic acid, po after 6 days", "format": "ADME, organism-based", "conditions": "in vivo, 144 h", "in_short": "as §1"}},
  "data": [
    {"smiles": "CCCCCCCCCCCCCCSCC(=O)OCC(COC(=O)CSCCCCCCCCCCCCCC)OC(=O)CSCCCCCCCCCCCCCC", "note": "[TRITETRADECYLTHIOACETYL GLYCEROL]", "values": [
      {"measurement": "Activity", "setting": "Rattus norvegicus [1]", "result": 34.67, "unit": "%"},
      {"measurement": "Activity", "setting": "Rattus norvegicus [2]", "result": 17.27, "unit": "%"},
      {"measurement": "Activity", "setting": "Rattus norvegicus [3]", "result": 1.22, "unit": "%"},
      {"measurement": "Activity", "setting": "Rattus norvegicus [4]", "result": 36.21, "unit": "%"},
      {"measurement": "Drug uptake", "setting": "Rattus norvegicus [5]", "result": 1.49, "unit": "%"},
      {"measurement": "Activity", "setting": "Rattus norvegicus [6]", "result": 21.63, "unit": "%"},
      {"measurement": "Activity", "setting": "Rattus norvegicus [7]", "result": 19.73, "unit": "%"},
      {"measurement": "Activity", "setting": "Rattus norvegicus [8]", "result": 39.82, "unit": "%"},
      {"measurement": "Activity", "setting": "Rattus norvegicus [9]", "result": 38.98, "unit": "%"},
      {"measurement": "Activity", "setting": "Rattus norvegicus [10]", "result": 15.91, "unit": "%"},
      {"measurement": "Activity", "setting": "Rattus norvegicus [11]", "result": "Dose-dependent effect"},
      {"measurement": "Activity", "setting": "Rattus norvegicus [12]", "result": 25.81, "unit": "%"},
      {"measurement": "Activity", "setting": "Rattus norvegicus [13]", "result": 2.7, "unit": "%"},
      {"measurement": "Activity", "setting": "Rattus norvegicus [14]", "result": 5.18, "unit": "%"},
      {"measurement": "Activity", "setting": "Rattus norvegicus [15]", "result": 2.3, "unit": "%"},
      {"measurement": "Activity", "setting": "Rattus norvegicus [16]", "result": 19.08, "unit": "%"},
      {"measurement": "Activity", "setting": "Rattus norvegicus [17]", "result": 28.73, "unit": "%"},
      {"measurement": "Activity", "setting": "Rattus norvegicus [18]", "result": 10.7, "unit": "%"},
      {"measurement": "Activity", "setting": "Rattus norvegicus [19]", "result": 21.8, "unit": "%"},
      {"measurement": "Activity", "setting": "Rattus norvegicus [20]", "result": "Dose-dependent effect"},
      {"measurement": "Drug uptake", "setting": "Rattus norvegicus [21]", "result": 0.51, "unit": "%"},
      {"measurement": "Activity", "setting": "Rattus norvegicus [22]", "result": 2.29, "unit": "%"},
      {"measurement": "Activity", "setting": "Rattus norvegicus [23]", "result": "Dose-dependent effect"},
      {"measurement": "Activity", "setting": "Rattus norvegicus [24]", "result": 22.24, "unit": "%"},
      {"measurement": "Activity", "setting": "Rattus norvegicus [25]", "result": "Dose-dependent effect"},
      {"measurement": "Activity", "setting": "Rattus norvegicus [26]", "result": 11.28, "unit": "%"},
      {"measurement": "Activity", "setting": "Rattus norvegicus [27]", "result": 0.98, "unit": "%"},
      {"measurement": "Activity", "setting": "Rattus norvegicus [28]", "result": "Dose-dependent effect"},
      {"measurement": "Activity", "setting": "Rattus norvegicus [29]", "result": 18.25, "unit": "%"},
      {"measurement": "Activity", "setting": "Rattus norvegicus [30]", "result": 2.35, "unit": "%"},
      {"measurement": "Activity", "setting": "Rattus norvegicus [31]", "result": "Dose-dependent effect"},
      {"measurement": "Activity", "setting": "Rattus norvegicus [32]", "result": 4.97, "unit": "%"},
      {"measurement": "Drug uptake", "setting": "Liver", "result": 0.69, "unit": "%"},
      {"measurement": "Drug uptake", "setting": "Liver; in the assay text read “equivalent to 250 umol” for “equivalent to 85 umol”", "result": 2.04, "unit": "%"}
    ]}
  ]
}
